According to ChEMBL document CHEMBL4411311, “Exploration of novel macrocyclic dipeptide N-benzyl amides as proteasome inhibitors” (Eur J Med Chem, 2019):

Assays:
[1] = target: T1, Proteasome Macropain subunit MB1 (Homo sapiens, UniProt P28074); experiment: Inhibition of human hepatic cell derived 20s constitutive proteasome beta5 chymotrypsin-like activity using Suc-WLA-AMC as substrate preincubated for 15 mins followed by substrate addition and measured after 60 mins by fluorescence assay
T1 sequence (P28074 whole entry): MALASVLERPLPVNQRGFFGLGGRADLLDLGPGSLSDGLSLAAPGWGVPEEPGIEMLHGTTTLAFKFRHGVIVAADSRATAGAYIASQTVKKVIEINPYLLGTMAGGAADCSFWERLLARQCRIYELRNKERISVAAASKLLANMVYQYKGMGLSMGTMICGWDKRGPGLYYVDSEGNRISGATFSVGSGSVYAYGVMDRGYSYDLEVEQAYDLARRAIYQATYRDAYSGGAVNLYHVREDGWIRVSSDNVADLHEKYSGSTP

[2] = target: T2, Proteasome Macropain subunit MB1 (Homo sapiens) (UniProt P28074); experiment: Inhibition of human hepatic cell derived 20s constitutive proteasome beta5 chymotrypsin-like activity at 10 uM using Suc-WLA-AMC as substrate preincubated for 15 mins followed by substrate addition and measured after 60 mins by fluorescence assay relative to control
T2 sequence (whole entry): T1 sequence (P28074 whole entry)

RPMI-8226 = experiment: Antiproliferative activity against human RPMI8226 cells after 72 hrs by MTS assay; type: functional, cell-based; settings: RPMI-8226, 72 h
Procedure, shortened: (§1)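 Cells kept at 37 °C in humidified 5% CO₂. RPMI 8226 and MM.1S were grown in RPMI-1640 with 10% FBS plus penicillin/streptomycin. Seeding per well was 5 × 10³ (RPMI 8226), 3 × 10⁴ (MM.1S) or 8 × 10³ (MV-4-11). Cells were treated with DMSO vehicle or graded concentrations, then given MTS/PMS for 2-4 h at 37 °C. OD read at 490 nm minus 690 nm background. Growth inhibition = (A_control − A_sample)/A_control; IC50 from variable-slope sigmoidal nonlinear fit.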

[3] = Inhibition of human peripheral blood derived 20s immunoproteasome beta2 trypsin-like activity using […] as substrate preincubated for 15 mins followed by substrate addition and measured after 60 mins by fluorescence assay
MM1.S = experiment: Antiproliferative activity against human MM1S cells after 72 hrs by MTS assay; type: functional, cell-based; procedure, shortened: as §1
[4] = target: T3, Proteasome subunit beta type-8 (Homo sapiens, UniProt P28062); experiment: Inhibition of human peripheral blood derived 20s immunoproteasome beta5 chymotrypsin-like activity using […] as substrate preincubated for 15 mins followed by substrate addition and measured after 60 mins by fluorescence assay
T3 sequence (P28062 whole entry): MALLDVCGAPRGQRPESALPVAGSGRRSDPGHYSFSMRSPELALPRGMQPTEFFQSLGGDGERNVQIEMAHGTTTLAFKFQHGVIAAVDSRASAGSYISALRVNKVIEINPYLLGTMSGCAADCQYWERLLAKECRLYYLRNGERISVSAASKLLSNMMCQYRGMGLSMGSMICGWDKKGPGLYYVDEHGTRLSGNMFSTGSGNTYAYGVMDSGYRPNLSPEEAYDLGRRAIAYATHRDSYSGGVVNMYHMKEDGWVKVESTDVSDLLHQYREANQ

[5] = target: T4, Proteasome subunit beta type-9 (Homo sapiens, UniProt P28065); experiment: Inhibition of human peripheral blood derived 20s immunoproteasome beta1 caspase-like activity using Suc-PAL-AMC as substrate preincubated for 15 mins followed by substrate addition and measured after 60 mins by fluorescence assay
T4 sequence (P28065 whole entry): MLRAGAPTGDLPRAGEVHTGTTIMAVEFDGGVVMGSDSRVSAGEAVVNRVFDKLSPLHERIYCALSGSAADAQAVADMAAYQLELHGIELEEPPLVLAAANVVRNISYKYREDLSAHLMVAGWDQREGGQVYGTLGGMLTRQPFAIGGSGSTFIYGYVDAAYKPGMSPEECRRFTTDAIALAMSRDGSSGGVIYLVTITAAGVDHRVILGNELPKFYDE

[6] = Stability in human liver microsomes assessed as parent compound remaining at 1 uM measured after 30 mins by LC-MS/MS analysis; type: ADME, Microsome; settings: read-out: Stability
Procedure, shortened: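 Test compound at […] incubated with human liver microsomes (1.0 mg/mL protein) in 0.1 M PBS pH 7.4 with 1 mM NADPH. Microsomes preincubated 5 min at 37 °C; reaction started by compound addition and sampled at 0, 10, 20 and 30 min. Stopped with ice-cold methanol containing internal standard, then centrifuged at 15000g for 10 min. Supernatant analysed by LC-MS; % remaining = analyte/IS peak-area ratio relative to 0 min.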

MV4-11 = experiment: Antiproliferative activity against human MV4-11 cells after 72 hrs by MTS assay; type: functional, cell-based; settings: MV4-11, 72 h; procedure, shortened: as §1

IC50 [1] | inhibition [2] | IC50 (RPMI-8226) | IC50 [3] | IC50 (MM1.S) | IC50 [4] | IC50 [5] | remaining at 0.5 h, 1 µM [6] | IC50 (MV4-11) | SMILES
660 nM | – | – | – | – | – | – | – | – | CC(C)(C)CNC(=O)C[C@@H]1NC(=O)c2ccccc2OCCCCCCOC[C@@H](C(=O)NCc2ccccc2)NC1=O
– | 36.7% | – | – | – | – | – | – | – | O=C1N[C@@H](CCc2ccccc2)C(=O)N[C@H](C(=O)NCc2ccccc2Cl)COCCCCCCOc2ccccc21
29 nM | – | 18 nM | > 10000 nM | 15 nM | 35 nM | > 10000 nM | ≥ 66% | 21 nM | Cc1ccc(CNC(=O)[C@@H]2COCCCCCCCc3c(cnn3C)C(=O)N[C@@H](CC(=O)NCC(C)(C)C)C(=O)N2)cc1
– | – | 2 nM | – | < 1 nM | – | – | – | – | CC(C)C[C@H](NC(=O)[C@H](CCc1ccccc1)NC(=O)CN1CCOCC1)C(=O)N[C@@H](Cc1ccccc1)C(=O)N[C@@H](CC(C)C)C(=O)[C@@]1(C)CO1 [CARFILZOMIB]
34 nM | – | 15 nM | > 10000 nM | 6 nM | 19 nM | > 10000 nM | < 20% | 12 nM | Cc1ccc(CNC(=O)[C@@H]2COCCCCCCCn3ccnc3C(=O)N[C@@H](CC(=O)NCC(C)(C)C)C(=O)N2)cc1
67 nM | – | 175 nM | – | 37 nM | – | – | – | 76 nM | Cc1ccc(CNC(=O)[C@@H]2COCCCCCCOc3ccccc3C(=O)N[C@@H](CC(=O)NCC(C)(C)C)C(=O)N2)cc1
– | 38.4% | – | – | – | – | – | – | – | Cc1ccc(CNC(=O)[C@@H]2COCCCCCCOc3ccccc3C(=O)N[C@@H](CCc3ccccc3)C(=O)N2)cc1
9 nM | – | 97 nM | – | 64 nM | – | – | < 5% | 73 nM | CCCCCCOC[C@H](NC(=O)[C@H](CC(=O)NCC(C)(C)C)NC(=O)c1cnn(C)c1CCC)C(=O)NCc1ccc(C)cc1
26 nM | – | 59 nM | – | 17 nM | – | – | – | 52 nM | Cc1ccc(CNC(=O)[C@@H]2Cc3cn(c4ccccc34)CCCCCn3ccnc3C(=O)N[C@@H](CC(=O)NCC(C)(C)C)C(=O)N2)cc1
– | – | – | 517 nM | – | – | – | – | – | CC(C)C[C@H](NC(=O)[C@H](Cc1ccccc1)NC(=O)c1cnccn1)B(O)O [BORTEZOMIB]
30 nM | – | 58 nM | – | 23 nM | – | – | – | 55 nM | Cc1ccc(CNC(=O)[C@@H]2COCCCCCCOc3c(cnn3C)C(=O)N[C@@H](CC(=O)NCC(C)(C)C)C(=O)N2)cc1
50 nM | – | 27 nM | – | 220 nM | – | – | – | 208 nM | Cc1ccc(CNC(=O)[C@H]2NC(=O)[C@H](CC(=O)NCC(C)(C)C)NC(=O)c3nccn3CCCCCCCO[C@H]2C)cc1
127 nM | – | 301 nM | – | 343 nM | – | – | – | 718 nM | CC(C)(C)CNC(=O)C[C@@H]1NC(=O)c2ccccc2OCCCCCCOC[C@@H](C(=O)NCc2ccccc2Cl)NC1=O
– | 34% | – | – | – | – | – | – | – | COC[C@@H]1NC(=O)c2ccccc2OCCCCCCOC[C@@H](C(=O)NCc2ccccc2Cl)NC1=O
